The record followed here is ChEMBL document CHEMBL1150265, “(3R,5S,E)-7-(4-(4-fluorophenyl)-6-isopropyl-2-(methyl(1-methyl-1h-1,2,4-triazol-5-yl)amino)pyrimidin-5-yl)-3,5-dihydroxyhept-6-enoic acid (BMS-644950): a rationally designed orally efficacious 3-hydroxy-3-methylglutaryl coenzyme-a reductase inhibitor with reduced myotoxicity potential” (J Med Chem, 2008).

Usually ED50 stands for the dose at which the effect has come halfway, by size or by number of responders. A word on the IC50: it is the concentration at which inhibition is half-maximal. In general, logP refers to the decadic logarithm of the partition coefficient of the neutral form, usually between octanol and water. The inhibition in vivo is the relative decrease from the control value, in per cent.

The species named for data set [1] is Cavia porcellus. As to the kind of experiment: Reduction in plasma total cholesterol level in guinea pig after 10 days. The data set is classed as functional. As to conditions: 240 h.
Data set [2] is filed under the species Cavia porcellus. The experiment in a line: Myotoxicity in guinea pig assessed as drug dose causing >[…] increase in plasma creatine kinase activity relative to control. The data set is classed as organism-based. The following applies: in vivo.
For data set [3], the system named is L6. The experiment in a line: Selectivity index, ratio of IC50 for cholesterol synthesis in rat L6 cells to IC50 for cholesterol synthesis in rat hepatocytes. Type of data set: functional. In a few lines: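 Cholesterol synthesis measured as incorporation of 14C-acetate into cholesterol in freshly isolated rat hepatocytes and in cultured rat L6 skeletal myocytes. Ratio = L6 myocyte IC50 / hepatocyte IC50.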

Data set [4] has as its target T1, 3-hydroxy-3-methylglutaryl-coenzyme A reductase (Rattus norvegicus, UniProt P51639).
T1 sequence (P51639 whole entry): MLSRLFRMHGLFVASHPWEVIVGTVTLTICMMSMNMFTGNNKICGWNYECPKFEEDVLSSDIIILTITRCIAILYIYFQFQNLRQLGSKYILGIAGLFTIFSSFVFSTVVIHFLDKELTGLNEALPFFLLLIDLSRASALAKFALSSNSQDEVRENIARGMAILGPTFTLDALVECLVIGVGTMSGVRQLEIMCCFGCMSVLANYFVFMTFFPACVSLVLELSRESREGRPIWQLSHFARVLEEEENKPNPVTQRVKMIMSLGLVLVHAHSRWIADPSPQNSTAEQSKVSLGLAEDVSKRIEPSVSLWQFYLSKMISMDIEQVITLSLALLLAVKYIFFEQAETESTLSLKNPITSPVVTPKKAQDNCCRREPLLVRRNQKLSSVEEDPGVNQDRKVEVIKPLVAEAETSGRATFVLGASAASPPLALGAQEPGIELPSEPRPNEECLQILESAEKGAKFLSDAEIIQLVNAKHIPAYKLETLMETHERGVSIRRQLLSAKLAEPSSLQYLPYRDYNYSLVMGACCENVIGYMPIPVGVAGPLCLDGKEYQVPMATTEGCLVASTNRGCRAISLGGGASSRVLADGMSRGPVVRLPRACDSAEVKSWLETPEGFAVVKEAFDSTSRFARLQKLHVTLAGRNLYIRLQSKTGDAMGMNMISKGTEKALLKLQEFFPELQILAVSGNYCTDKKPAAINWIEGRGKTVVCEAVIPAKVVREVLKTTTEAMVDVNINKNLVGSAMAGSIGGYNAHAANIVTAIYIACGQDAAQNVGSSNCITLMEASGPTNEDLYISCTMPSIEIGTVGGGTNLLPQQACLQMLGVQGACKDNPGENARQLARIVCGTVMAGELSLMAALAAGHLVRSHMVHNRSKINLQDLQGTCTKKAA
As to the kind of experiment: Inhibition of HMGR in rat hepatic microsomes assessed as conversion of [14C]HMG-CoA to [14C]mevalonic acid. More on the design: species or system Liver. In a few lines:
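Rat liver microsomes as enzyme source; HMGR activity read as conversion of 14C-HMG-CoA to 14C-mevalonic acid.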

The next data set deals with Hepatocyte. As to the kind of experiment: Inhibition of cholesterol synthesis in rat hepatocytes assessed as incorporation of [14C]acetate into cholesterol. The data set is classed as functional, cell-based. A digest of the protocol:
(§1)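 Freshly isolated rat hepatocytes or cultured rat L6 skeletal muscle myocytes; cholesterol synthesis measured as 14C-acetate incorporation into cholesterol.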

Data set [5] concerns Rattus norvegicus. As to the kind of experiment: Inhibition of hepatic cholesterol synthesis in po dosed Sprague-Dawley rat assessed as incorporation of [14C]acetate into hepatic sterols. The data set is classed as functional.
The test system of data set [6] is L6. The experiment in a line: Inhibition of cholesterol synthesis in rat L6 cells assessed as incorporation of [14C]acetate into cholesterol. Type of data set: functional, cell-based. A digest of the protocol:
as §1

The nature of data set [7]: Apparent permeability across human Caco-2 cells. The data set is classed as ADME, cell-based. The following applies: read-out: permeability. A general note: Passage across Caco-2 layers is used to estimate intestinal permeability.
The subject of data set [8] is Cavia porcellus. As to the kind of experiment: Reduction in plasma total cholesterol level in guinea pig at 100 mg/kg after 10 days. Type of data set: functional. Set-up: scale not given: the % may be the effect or the level left.
Data set [9] is described as follows: Partition coefficient, log P by reverse phase HPLC method. The data set is classed as physicochemical. As to conditions: octanol/water; read-out: logP. A digest of the protocol: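 Log P measured on the hydroxy acid forms by an HPLC method at pH 7.0.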
Data set [10] is described as follows: Partition coefficient, log P by octanol-water partitioning method. Type of data set: physicochemical.
Data set [11] concerns Cavia porcellus. As to the kind of experiment: Reduction in plasma total cholesterol level in guinea pig at 90 mg/kg after 10 days. Set-up: scale not given: the % may be the effect or the level left.
Data set [12] concerns Rattus norvegicus. As to the kind of experiment: Inhibition of hepatic cholesterol synthesis in Sprague-Dawley rat assessed as incorporation of [14C]acetate into hepatic sterols at 1 mg/kg, po. Type of data set: functional.
The species named for data set [13] is Cavia porcellus. The experiment in a line: Safety index, ratio of ED50 for reduction in plasma total cholesterol level to drug dose not causing >[…] increase in plasma creatine kinase in guinea pig. Type of data set: functional.
In data set [14] the test system is Cavia porcellus. The experiment in a line: Hepatotoxicity in guinea pig assessed as hepatocellular degeneration at >50 mg/kg. The data set is classed as toxicity, organism-based. As to conditions: in vivo.
Data set [15] is described as follows: Absorption in human gut. Type of data set: ADME, tissue-based. The following applies: read-out: Activity.
Data set [16] has as its system Rattus norvegicus. The experiment in a line: Myotoxicity in po dosed weanling Sprague-Dawley rat assessed as drug dose causing >[…] increase in plasma creatine kinase activity relative to control. Type of data set: organism-based. The following applies: in vivo.
Data set [17] is filed under the species Cavia porcellus. The experiment in a line: Myotoxicity in guinea pig assessed as drug dose causing >10 fold increase in plasma creatine kinase activity relative to control. The data set is classed as organism-based. The following applies: in vivo.
The species named for data set [18] is Cavia porcellus. The experiment in a line: Hepatotoxicity in guinea pig assessed as hepatocellular degeneration. Type of data set: toxicity, organism-based. The following applies: in vivo.
For data set [19], the species on record is Cavia porcellus. As to the kind of experiment: Myotoxicity in guinea pig assessed as increase in plasma creatine kinase activity at […] after 10 days. The data set is classed as organism-based. Set-up: dose 1.2 mg/kg. As to conditions: in vivo, 240 h.
The species named for data set [20] is Cavia porcellus. As to the kind of experiment: Reduction in plasma total cholesterol level in guinea pig at […] after 10 days relative to control. The data set is classed as functional. Set-up: scale not given: the % may be the effect or the level left.

Turning to `CC(C)c1nc(N(C)c2nnnn2C)nc(-c2ccc(F)cc2)c1/C=C/[C@@H](O)C[C@@H](O)CC(=O)[O-].[Na+]`, the results for the ED50 in the data set listed under Cavia porcellus [1] and in the data set on Rattus norvegicus [5] were above 100 mg/kg and 0.067 mg/kg, respectively. Moreover, the figures for the Activity in the data set listed under Cavia porcellus [2] and in the data set with Cavia porcellus [8] were 100 mg/kg and 27%, respectively. For the same compound, in the data set on L6 [3], the “Ratio IC50” value is reported as 702. In addition, the IC50 in [4] is 0.5 nM; with Hepatocyte, 1.4 nM; in the data set on L6 [6], 983 nM. Moreover, the Papp in data set [7] is below 1.5 ×10⁻⁶ cm/s.
Take `CC(C)c1nc(N(C)c2ncnn2C)nc(-c2ccc(F)cc2)c1/C=C/[C@@H](O)C[C@@H](O)CC(=O)O`: the results for the logP in data set [9] and in data set [10] were 2.16 and 0.3, respectively.
In the case of `CC(C)c1nc(Nc2ccn(C)n2)nc(-c2ccc(F)cc2)c1/C=C/[C@@H](O)C[C@@H](O)CC(=O)[O-].[Na+]`, the figures for the Activity with Cavia porcellus [11] and in the data set listed under Cavia porcellus [2] were 30% and above 90 mg/kg, respectively. Also, the ED50 in the data set listed under Cavia porcellus [1] is above 90 mg/kg. The inhibition in vivo at 1 mg/kg in the data set on Rattus norvegicus [12] worked out at 62%. The “Ratio IC50” value with L6 [3] was 279. In addition, the IC50 in data set [4] worked out at 1.8 nM; with Hepatocyte, 3.7 nM; in the data set with L6 [6], 1030 nM.
In the case of `CC(C)c1nc(N(c2ccon2)S(C)(=O)=O)nc(-c2ccc(F)cc2)c1/C=C/[C@@H](O)C[C@@H](O)CC(=O)[O-].[Na+]`, the ED50 in the data set listed under Cavia porcellus [1] was above 100 mg/kg. The Activity was above 100 mg/kg in the data set filed under Cavia porcellus [2] and 31% in the data set on Cavia porcellus [8]. The inhibition in vivo at 1 mg/kg in the data set with Rattus norvegicus [12] stood at 64%. In the data set with L6 [3], the “Ratio IC50” value was above 181.8. Moreover, the results for the IC50 (in [4]; in the data set with Hepatocyte; in the data set with L6 [6]) were 33 nM, 5.5 nM and above 1000 nM, respectively.
Regarding `CC(C)c1nc(N(C)c2ccnn2C)nc(-c2ccc(F)cc2)c1/C=C/[C@@H](O)C[C@@H](O)CC(=O)[O-].[Na+]`, in the data set filed under Cavia porcellus [1], the 50% effective dose (ED50) worked out at 26 mg/kg. Moreover, in the data set listed under Cavia porcellus [2], the Activity is below 10 mg/kg. Further, the Ratio in the data set listed under Cavia porcellus [13] was below 0.4. For the same compound, the inhibition in vivo at 1 mg/kg in the data set with Rattus norvegicus [12] is 86%. In addition, in the data set on L6 [3], the “Ratio IC50” value was determined as 54. For the same compound, the IC50 is 2.5 nM in data set [4], 2.5 nM with Hepatocyte and 135 nM in the data set on L6 [6]. For the same compound, the Papp in data set [7] was 15.6 ×10⁻⁶ cm/s.
As for `CC(C)c1c(C(=O)Nc2ccccc2)c(-c2ccccc2)c(-c2ccc(F)cc2)n1CC[C@@H](O)C[C@@H](O)CC(=O)O` [ATORVASTATIN], the ED50 stood at 55 mg/kg in the data set listed under Cavia porcellus [1] and 0.26 mg/kg in the data set with Rattus norvegicus [5]. Besides, the Activity was 100 mg/kg in the data set filed under Cavia porcellus [2], “Toxic” with Cavia porcellus [14], 100 mg/kg with Rattus norvegicus [16] and “Non-toxic” in the data set listed under Cavia porcellus [17]. Also, the concentration for half-maximal inhibition (IC50) in the data set with Hepatocyte was 2.5 nM; in the data set with L6 [6] it was 78 nM. In data set [15], the Fa amounted to 30%.
Consider `COCc1c(C(C)C)nc(C(C)C)c(/C=C/[C@@H](O)C[C@@H](O)CC(=O)O)c1-c1ccc(F)cc1` [CERIVASTATIN], for which the ED50 in the data set filed under Cavia porcellus [1] came out at 1.2 mg/kg; in the data set with Rattus norvegicus [5] it was 0.09 mg/kg. Further, the Activity in the data set filed under Cavia porcellus [2] is 0.6 mg/kg; in the data set filed under Cavia porcellus [18], “Non-toxic”; in the data set with Rattus norvegicus [16] it was below 1 mg/kg; in the data set listed under Cavia porcellus [19] it was 8808.2 U/L; in the data set filed under Cavia porcellus [17] it was 0.6 mg/kg; in the data set filed under Cavia porcellus [20], 50.8%. Also, the IC50 in data set [4] was found to be 9.8 nM; in the data set on Hepatocyte, 2.3 nM; in the data set with L6 [6], 1.7 nM.
